Drawing on ChEMBL document CHEMBL5696442, “Discovery of type II inhibitors of TGFβ-activated kinase 1 (TAK1) and mitogen-activated protein kinase kinase kinase kinase 2 (MAP4K2)” (J Med Chem, 2015), this text covers inhibition and IC50 for four molecules.

Molecules are shown by their SMILES. pIC50: −log10 of the molar value. Calls of active or inactive are those of the source. The calls are words filed in the database; no cut-off is given here.

Assay [1] deals with T1, Mitogen-activated protein kinase 12 (Homo sapiens) (UniProt P53778).
T1 sequence (whole entry): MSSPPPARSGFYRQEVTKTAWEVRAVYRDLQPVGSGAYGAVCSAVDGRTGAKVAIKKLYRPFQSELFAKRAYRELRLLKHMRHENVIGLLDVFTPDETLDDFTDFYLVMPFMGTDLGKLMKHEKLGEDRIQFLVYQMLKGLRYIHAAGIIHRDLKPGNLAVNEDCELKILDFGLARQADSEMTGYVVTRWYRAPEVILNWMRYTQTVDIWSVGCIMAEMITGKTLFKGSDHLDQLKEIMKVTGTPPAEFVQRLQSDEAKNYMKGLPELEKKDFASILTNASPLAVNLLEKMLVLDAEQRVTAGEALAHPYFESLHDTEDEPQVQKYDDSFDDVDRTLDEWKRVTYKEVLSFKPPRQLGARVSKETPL
In words: Inhibition of p38 gamma Lys2 labeling site in human A-375 cells at 0.05 uM by KiNativ Profiling analysis relative to control. It counts as cell-based.

Assay [2] has as its target Serine/threonine-protein kinase WNK1 (Homo sapiens) (UniProt Q9H4A3). In words: Inhibition of Wnk1 Lys2 labeling site in human A-375 cells at 0.05 uM by KiNativ Profiling analysis relative to control. The assay is classed as cell-based.
Assay [3] has as its target Serine/threonine-protein kinase SIK3 (Homo sapiens) (UniProt Q9Y2K2). Briefly: Inhibition of QSK Lys2 labeling site in human A-375 cells at 0.5 uM by KiNativ Profiling analysis relative to control. It counts as cell-based.
Assay [4] has as its target Tyrosine-protein kinase ABL2 (Homo sapiens, UniProt P42684). Briefly: Inhibition of ARG (unknown origin) ACT labeling site by KiNativ Profiling analysis.
Assay [5] deals with T2, Serine/threonine-protein kinase LATS2 (Homo sapiens) (UniProt Q9NRM7).
T2 sequence (whole entry): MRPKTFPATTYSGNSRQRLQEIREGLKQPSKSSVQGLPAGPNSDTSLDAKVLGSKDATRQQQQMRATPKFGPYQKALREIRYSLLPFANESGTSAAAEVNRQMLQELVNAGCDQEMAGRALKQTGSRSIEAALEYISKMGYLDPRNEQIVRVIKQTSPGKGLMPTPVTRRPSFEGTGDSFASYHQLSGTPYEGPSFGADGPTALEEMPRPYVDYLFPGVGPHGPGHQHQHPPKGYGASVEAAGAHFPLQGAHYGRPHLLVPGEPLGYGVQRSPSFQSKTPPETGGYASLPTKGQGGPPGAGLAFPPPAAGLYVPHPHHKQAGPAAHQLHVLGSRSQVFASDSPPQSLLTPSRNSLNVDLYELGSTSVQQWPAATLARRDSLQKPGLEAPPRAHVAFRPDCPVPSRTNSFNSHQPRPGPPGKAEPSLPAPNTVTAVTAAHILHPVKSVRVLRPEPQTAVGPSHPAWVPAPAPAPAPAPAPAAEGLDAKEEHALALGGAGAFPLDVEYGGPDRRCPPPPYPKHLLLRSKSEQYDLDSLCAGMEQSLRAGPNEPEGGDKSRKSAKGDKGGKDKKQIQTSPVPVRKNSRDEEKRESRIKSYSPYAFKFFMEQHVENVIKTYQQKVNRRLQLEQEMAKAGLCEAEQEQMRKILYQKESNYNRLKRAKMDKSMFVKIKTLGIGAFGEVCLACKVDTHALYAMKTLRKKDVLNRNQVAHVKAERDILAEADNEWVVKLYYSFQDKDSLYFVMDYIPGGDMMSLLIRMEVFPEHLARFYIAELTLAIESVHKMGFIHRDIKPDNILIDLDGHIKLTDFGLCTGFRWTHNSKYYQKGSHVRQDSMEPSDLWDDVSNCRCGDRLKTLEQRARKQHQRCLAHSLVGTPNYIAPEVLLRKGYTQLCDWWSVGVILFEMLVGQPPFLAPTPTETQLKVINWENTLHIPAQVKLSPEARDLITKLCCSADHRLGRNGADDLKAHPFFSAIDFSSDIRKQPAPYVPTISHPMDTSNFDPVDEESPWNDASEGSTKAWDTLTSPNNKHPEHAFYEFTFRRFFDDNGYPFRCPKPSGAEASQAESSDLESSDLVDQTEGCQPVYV
In words: Inhibition of LATS2 Lys2 labeling site in human A-375 cells at 0.05 uM by KiNativ Profiling analysis relative to control. The assay is classed as cell-based.

Assay [6] addresses Ribosomal protein S6 kinase alpha-3 (Homo sapiens) (UniProt P51812). In words: Inhibition of RSK2 domain2 Protein Kinase Domain in human A-375 cells at 5 uM by KiNativ Profiling analysis relative to control. The assay is classed as cell-based. A digest of the protocol: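 Live A375 melanoma cells treated with compound at 5 or 0.5 μM, then lysed. Lysate kinases were labeled with a lysine-reactive ATP or ADP-biotin probe. Inhibition was read as protection of labeling sites from the probe.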

Assay [7] concerns the target Serine/threonine-protein kinase WNK2 (Homo sapiens) (UniProt Q9Y3S1). Briefly: Inhibition of Wnk2 Lys2 labeling site in human A-375 cells at 5 uM by KiNativ Profiling analysis relative to control. It counts as cell-based.
Assay [8] addresses Mitogen-activated protein kinase kinase kinase kinase 4 (Homo sapiens, UniProt O95819). In words: Inhibition of ZC1/HGK Lys2 labeling site in human A-375 cells at 0.5 uM by KiNativ Profiling analysis relative to control. The assay is classed as cell-based.
The target of assay [9] is Cyclin-dependent kinase 17 (Homo sapiens) (UniProt Q00537). In words: Inhibition of PCTAIRE2 Lys1 labeling site harbouring SKLTENLVALKEIRLEHEEGAPCTAIR in human A-375 cells at 5 uM by KiNativ Profiling analysis relative to control. It counts as cell-based.
Assay [10] concerns the target 5'-AMP-activated protein kinase catalytic subunit alpha-2 (Homo sapiens) (UniProt P54646). In words: Inhibition of AMPKa2 Lys1 labeling site in human A-375 cells at 0.05 uM by KiNativ Profiling analysis relative to control. It counts as cell-based.
For assay [11], the target named is Tyrosine-protein kinase Lyn (Homo sapiens, UniProt P07948). Briefly: Inhibition of LYN Lys1 labeling site in human A-375 cells at 5 uM by KiNativ Profiling analysis relative to control. The assay is classed as cell-based.
Assay [12] deals with Mitogen-activated protein kinase 8 (Homo sapiens, UniProt P45983). In words: Inhibition of JNK1 Lys2 labeling site in human A-375 cells at 5 uM by KiNativ Profiling analysis relative to control. The assay is classed as cell-based.
For assay [13], the target named is Mitogen-activated protein kinase 9 (Homo sapiens, UniProt P45984). Briefly: Inhibition of JNK2 Lys2 labeling site in human A-375 cells at 0.5 uM by KiNativ Profiling analysis relative to control. The assay is classed as cell-based.
Sequence of Mitogen-activated protein kinase 9 (P45984 whole entry, looked up): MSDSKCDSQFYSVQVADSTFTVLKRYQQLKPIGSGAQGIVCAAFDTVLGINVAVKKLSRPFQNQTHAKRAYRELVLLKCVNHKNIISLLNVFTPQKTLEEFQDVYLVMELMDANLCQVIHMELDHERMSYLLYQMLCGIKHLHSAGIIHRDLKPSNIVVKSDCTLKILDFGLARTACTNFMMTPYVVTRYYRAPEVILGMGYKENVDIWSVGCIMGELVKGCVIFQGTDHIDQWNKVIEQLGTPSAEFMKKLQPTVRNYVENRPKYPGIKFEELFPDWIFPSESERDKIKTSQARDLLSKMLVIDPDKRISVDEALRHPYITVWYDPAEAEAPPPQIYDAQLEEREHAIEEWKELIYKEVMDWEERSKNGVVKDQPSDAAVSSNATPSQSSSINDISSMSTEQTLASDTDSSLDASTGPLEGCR
Assay [14] has as its target Serine/threonine-protein kinase MRCK beta (Homo sapiens) (UniProt Q9Y5S2). In words: Inhibition of MRCKb in human A-375 cells at 0.05 uM by KiNativ Profiling analysis relative to control. It counts as cell-based.
Assay [15] addresses Serine/threonine-protein kinase mTOR (Homo sapiens) (UniProt P42345). Briefly: Inhibition of FRAP ATP labeling site in human Huh-7 cells at 1 uM by KiNativ Profiling analysis relative to control. It counts as cell-based.
Assay [16] deals with Tyrosine-protein kinase Fer (Homo sapiens, UniProt P16591). Briefly: Inhibition of FER Lys1 labeling site in human Huh-7 cell lysate at 1 uM by KiNativ Profiling analysis relative to control. It counts as subcellular.

Sequence of 5'-AMP-activated protein kinase catalytic subunit alpha-2 (Homo sapiens) (P54646 whole entry, looked up): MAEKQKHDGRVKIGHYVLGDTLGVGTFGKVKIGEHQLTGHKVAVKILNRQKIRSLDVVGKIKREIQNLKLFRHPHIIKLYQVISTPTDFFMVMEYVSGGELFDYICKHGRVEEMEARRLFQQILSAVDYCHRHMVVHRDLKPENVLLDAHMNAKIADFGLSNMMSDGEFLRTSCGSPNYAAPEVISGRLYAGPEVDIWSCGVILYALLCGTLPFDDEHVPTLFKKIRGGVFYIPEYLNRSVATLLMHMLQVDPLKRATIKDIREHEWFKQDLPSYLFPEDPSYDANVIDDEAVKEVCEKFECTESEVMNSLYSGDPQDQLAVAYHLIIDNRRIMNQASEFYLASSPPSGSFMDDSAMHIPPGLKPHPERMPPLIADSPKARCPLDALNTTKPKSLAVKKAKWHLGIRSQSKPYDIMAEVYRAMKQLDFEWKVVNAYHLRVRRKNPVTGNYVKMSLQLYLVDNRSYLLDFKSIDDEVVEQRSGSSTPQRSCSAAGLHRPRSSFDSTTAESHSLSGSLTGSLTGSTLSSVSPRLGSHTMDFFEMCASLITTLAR
Sequence of Serine/threonine-protein kinase WNK1 (Homo sapiens) (Q9H4A3 whole entry, looked up): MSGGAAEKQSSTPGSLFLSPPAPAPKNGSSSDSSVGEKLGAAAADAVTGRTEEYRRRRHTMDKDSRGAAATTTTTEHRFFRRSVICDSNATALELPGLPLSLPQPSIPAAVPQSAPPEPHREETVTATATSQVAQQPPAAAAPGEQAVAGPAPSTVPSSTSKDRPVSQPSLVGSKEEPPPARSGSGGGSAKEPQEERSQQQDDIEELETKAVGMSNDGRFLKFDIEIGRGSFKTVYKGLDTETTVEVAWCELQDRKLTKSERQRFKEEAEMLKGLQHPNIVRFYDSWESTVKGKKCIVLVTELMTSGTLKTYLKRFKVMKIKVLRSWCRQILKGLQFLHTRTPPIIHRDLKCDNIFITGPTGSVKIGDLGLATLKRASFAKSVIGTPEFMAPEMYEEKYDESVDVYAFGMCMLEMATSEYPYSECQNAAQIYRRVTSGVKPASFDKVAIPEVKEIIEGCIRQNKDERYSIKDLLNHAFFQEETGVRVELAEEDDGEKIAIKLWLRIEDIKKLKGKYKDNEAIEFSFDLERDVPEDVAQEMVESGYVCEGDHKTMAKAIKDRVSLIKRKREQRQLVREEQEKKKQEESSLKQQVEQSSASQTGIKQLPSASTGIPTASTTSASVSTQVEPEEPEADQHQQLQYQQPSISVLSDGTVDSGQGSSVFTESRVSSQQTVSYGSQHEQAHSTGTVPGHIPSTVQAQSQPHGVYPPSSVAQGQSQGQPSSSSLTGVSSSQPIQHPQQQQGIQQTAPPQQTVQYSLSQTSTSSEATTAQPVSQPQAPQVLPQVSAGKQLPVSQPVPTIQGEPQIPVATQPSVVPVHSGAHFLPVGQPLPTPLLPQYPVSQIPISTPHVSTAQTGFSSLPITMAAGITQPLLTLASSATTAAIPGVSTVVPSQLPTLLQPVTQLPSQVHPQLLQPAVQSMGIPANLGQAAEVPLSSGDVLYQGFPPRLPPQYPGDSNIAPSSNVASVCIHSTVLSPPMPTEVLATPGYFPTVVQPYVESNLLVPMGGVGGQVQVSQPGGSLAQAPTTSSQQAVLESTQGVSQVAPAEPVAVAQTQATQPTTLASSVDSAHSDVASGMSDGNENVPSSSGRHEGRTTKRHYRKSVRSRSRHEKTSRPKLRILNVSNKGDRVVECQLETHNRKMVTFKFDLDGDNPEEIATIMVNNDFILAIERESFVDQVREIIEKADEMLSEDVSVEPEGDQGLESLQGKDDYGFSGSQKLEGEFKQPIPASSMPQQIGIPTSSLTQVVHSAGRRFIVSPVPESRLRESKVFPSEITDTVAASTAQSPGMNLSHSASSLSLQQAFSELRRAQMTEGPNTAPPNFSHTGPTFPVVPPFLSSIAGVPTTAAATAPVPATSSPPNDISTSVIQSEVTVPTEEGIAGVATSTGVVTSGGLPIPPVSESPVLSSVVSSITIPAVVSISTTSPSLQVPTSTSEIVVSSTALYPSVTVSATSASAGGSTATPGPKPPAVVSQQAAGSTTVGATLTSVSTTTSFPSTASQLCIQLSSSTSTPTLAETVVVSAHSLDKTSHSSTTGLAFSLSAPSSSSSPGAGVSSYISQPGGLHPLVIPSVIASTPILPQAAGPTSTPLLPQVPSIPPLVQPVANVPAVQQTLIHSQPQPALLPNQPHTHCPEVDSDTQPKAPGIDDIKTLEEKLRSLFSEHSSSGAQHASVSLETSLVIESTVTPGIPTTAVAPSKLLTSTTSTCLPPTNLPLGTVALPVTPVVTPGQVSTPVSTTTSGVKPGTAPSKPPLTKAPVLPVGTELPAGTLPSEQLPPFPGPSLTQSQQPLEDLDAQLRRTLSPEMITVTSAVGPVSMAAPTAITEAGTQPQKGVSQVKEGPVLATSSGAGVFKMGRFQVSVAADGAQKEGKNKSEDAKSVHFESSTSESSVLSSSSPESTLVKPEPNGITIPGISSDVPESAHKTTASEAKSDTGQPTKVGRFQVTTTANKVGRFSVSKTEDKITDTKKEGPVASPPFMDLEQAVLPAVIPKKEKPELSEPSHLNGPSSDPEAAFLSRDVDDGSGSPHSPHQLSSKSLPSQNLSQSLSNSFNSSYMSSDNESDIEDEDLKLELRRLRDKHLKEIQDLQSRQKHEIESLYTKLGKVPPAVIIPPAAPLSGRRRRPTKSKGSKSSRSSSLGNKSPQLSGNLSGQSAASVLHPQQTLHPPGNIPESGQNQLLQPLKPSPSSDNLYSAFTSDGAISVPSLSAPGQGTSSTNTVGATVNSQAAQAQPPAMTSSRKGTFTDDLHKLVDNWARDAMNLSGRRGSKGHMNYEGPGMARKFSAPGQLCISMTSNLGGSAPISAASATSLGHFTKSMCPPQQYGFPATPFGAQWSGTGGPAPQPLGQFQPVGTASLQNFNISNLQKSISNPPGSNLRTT
Sequence of Serine/threonine-protein kinase MRCK beta (Homo sapiens) (Q9Y5S2 whole entry): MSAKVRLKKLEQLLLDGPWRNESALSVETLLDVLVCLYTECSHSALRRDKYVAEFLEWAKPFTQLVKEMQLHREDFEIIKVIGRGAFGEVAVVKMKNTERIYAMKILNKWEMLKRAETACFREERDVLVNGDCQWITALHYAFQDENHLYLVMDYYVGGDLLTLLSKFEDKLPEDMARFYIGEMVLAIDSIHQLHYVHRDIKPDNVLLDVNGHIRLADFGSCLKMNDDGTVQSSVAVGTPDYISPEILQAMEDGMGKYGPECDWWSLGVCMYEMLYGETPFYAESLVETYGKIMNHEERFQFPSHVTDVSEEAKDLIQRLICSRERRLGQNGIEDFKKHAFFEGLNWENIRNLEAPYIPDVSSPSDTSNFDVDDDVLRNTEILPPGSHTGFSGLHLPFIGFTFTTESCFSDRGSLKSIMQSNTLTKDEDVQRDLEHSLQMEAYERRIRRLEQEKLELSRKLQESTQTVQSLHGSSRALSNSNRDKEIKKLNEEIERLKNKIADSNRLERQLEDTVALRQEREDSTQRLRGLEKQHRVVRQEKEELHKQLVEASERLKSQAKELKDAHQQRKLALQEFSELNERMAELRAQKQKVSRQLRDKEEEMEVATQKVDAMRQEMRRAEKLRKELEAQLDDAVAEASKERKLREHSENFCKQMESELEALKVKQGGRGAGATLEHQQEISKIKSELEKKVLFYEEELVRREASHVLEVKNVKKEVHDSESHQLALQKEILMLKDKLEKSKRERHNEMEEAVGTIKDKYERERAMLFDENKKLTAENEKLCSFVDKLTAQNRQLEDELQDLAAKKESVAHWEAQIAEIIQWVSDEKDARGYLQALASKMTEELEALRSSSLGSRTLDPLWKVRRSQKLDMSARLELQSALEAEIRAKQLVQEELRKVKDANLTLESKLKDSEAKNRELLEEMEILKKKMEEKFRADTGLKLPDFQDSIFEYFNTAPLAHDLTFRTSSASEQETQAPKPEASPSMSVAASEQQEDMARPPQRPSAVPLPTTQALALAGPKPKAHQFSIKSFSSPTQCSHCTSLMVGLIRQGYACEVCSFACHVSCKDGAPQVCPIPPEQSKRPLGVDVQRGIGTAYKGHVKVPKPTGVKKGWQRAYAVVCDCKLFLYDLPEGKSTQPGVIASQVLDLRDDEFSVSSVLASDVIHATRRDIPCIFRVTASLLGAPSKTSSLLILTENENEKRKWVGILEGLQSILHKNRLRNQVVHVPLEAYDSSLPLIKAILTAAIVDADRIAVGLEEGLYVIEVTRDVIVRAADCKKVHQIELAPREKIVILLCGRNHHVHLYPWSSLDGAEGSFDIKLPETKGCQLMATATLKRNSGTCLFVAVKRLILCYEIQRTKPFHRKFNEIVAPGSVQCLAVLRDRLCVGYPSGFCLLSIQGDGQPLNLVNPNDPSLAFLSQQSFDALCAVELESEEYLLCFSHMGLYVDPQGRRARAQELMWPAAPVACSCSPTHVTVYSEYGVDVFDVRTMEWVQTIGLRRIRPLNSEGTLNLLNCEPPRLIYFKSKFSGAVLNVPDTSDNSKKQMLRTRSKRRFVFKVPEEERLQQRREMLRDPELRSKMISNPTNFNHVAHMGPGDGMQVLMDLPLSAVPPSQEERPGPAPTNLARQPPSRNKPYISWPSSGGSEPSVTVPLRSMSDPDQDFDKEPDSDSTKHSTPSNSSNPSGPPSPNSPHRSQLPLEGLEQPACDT

The term inhibition denotes the drop in the measured response relative to a control, in per cent. Usually pIC50 stands for −log10 of the IC50, conventionally taken in molar units. A low value points to a high IC50. Consider `CCN1CCN(Cc2ccc(NC(=O)c3ccc(C)c(/C=C/c4cnc5[nH]ccc5c4OC)c3)cc2C(F)(F)F)CC1`, for which the inhibition in assay [1] is 24.3%; in [2], 7.1%; in [3] it was 40.3%; in assay [5] it was -3.3%; in assay [6], 33.3%; in assay [7], 14.3%. Moreover, the inhibition in assay [8] was 48.1%; in assay [9], 21.3%; in assay [10], 7.4%; in assay [11], greater than 95%; in [12], 76.9%; in assay [13] it was 40.6%. Also, the inhibition in [14] was 12.1%. Also, the pIC50 in assay [4] was 7.29.
Take `CCN1CCN(Cc2ccc(NC(=O)c3ccc(C)c(Oc4ccnc5[nH]ccc45)c3)cc2C(F)(F)F)CC1`: the inhibition in assay [1] is 64.9%; in assay [2], -3.5%; in assay [3], 39.8%; in assay [5], 14.3%; in assay [6] it was 0.4%; in assay [7] it was -5.5%. Further, the inhibition in assay [8] was 70.8%; in assay [9], 56.6%; in assay [10], 13.4%; in [11] it was greater than 95%; in assay [12], 90.3%; in [13], 73.7%. The inhibition in [14] was -8.8%. For the same molecule, the inhibition entry in [15] is “inactive”. This molecule had a pIC50 in [4] of 7.12.
Take `CNc1cc(Oc2cc(C(=O)Nc3cc(-n4cnc(C)c4)cc(C(F)(F)F)c3)ccc2C)ncn1`: the inhibition in assay [16] was 18.2%.
For `CNc1cc(Oc2cc(C(=O)Nc3cc(N4CCN(C)CC4)cc(C(F)(F)F)c3)ccc2C)ncn1`, the inhibition stood at 26.5% in assay [15] and 10.6% in [16].
